In ChEMBL document CHEMBL4513216, “Probing the Open Global Health Chemical Diversity Library for Multistage-Active Starting Points for Next-Generation Antimalarials” (ACS Infect Dis, 2020):

Assay: Toxicity liver stage against HepG2, at 10uM
Type: cell-based
Set-up: test concentration 10 uM, cell line HepG2-A16-CD81EGFP
Conditions: human, HepG2-A16-CD81EGFP cells; read-out: INHIBITION
In short: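 Uninfected HepG2-A16-CD81EGFP cells, 3 × 10^3 per well, 1536-well, plated on prespotted compound at 10 μM final, parasite-free screening media added to match infected plates; puromycin 10 μM positive, DMSO 0.5% negative; run in parallel with 48 h PbLuc assay at 37 °C, 5% CO2; viability by CellTiter-Glo luminescence, normalized to controls.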

Structure (SMILES) | cytotoxicity at 10 µM [%]
Cn1c(=O)c2sccc2n(Cc2ccccc2)c1=O | 4.84
CCOC(=O)CCC(=O)NC(C)c1ccc(NC(=O)CC)cc1 (centres undefined) | 0.097
COc1cc(CN2CCCC2c2cccc(F)c2)cc(OC)c1OC (centres undefined) | -2.03
CC(C)CCNC(=O)Cc1cnc(-n2cccc2)s1 | -2.49
CC(C)(C)C1SCC(=O)Nc2c1c(O)nn2C1CCCCC1 (centres undefined) | -16.7
Cc1cc(C(=O)N2CCN(c3nc4ccccc4s3)CC2)no1 | -110
CC(C)CNC(=O)c1cn(C(C)C)cc2c(=O)[nH]nc1-2 | 0.583
Cc1ccc(NC(=O)Nc2cnc(N3CCN(C)CC3)nc2)cc1 | -15.4
O=C(NC1CCC1)[C@H]1C[C@H]2NCCO[C@@H]2C1 | -131
CC(C)(C)C(=O)N1CC[C@@H]2[C@H](CC1)N(S(C)(=O)=O)CCS2(=O)=O | 0.64
Cc1cccc(CN2C(=O)CCC23CCN(Cc2nccn2C)CC3)n1 | 5.47
Cc1c(C)n(CC(O)CN2CCC(C)CC2)c2c(Cl)cccc12 (centres undefined) | -5.12
CCOC(=O)c1cn(CC(O)c2ccccc2OC)nn1 (centres undefined) | -4.06
COc1cc(C(=O)NC(C)C)nc2c(C)cc(F)cc12 | 2.43
O=C(c1cnc2ccc(F)cc2c1NCc1ccco1)N1CCCC1 | -54.5
COC1CC2(CCN(Cc3ccc4c(c3)OCO4)CC2)C1 | 3.07
O=C1CC(c2ccccc2)C2(CCN(Cc3ccccn3)CC2)N1 (centres undefined) | 3.91
CCOCC1CN(S(C)(=O)=O)Cc2cnn(C)c21 (centres undefined) | -15.4
O=C(CC1CC1)NCc1cc(=O)n2c(n1)CN(Cc1ccoc1)CCC2 | -20.6
CN(C)c1cc(CC(NC(=O)C2CC2)c2ccccc2)nc(C2CC2)n1 (centres undefined) | 5.73
Cc1nn(C)cc1S(=O)(=O)N[C@@H]1CCC[C@@H](N2CCCC2)[C@@H]1O | -3.02
Cc1nn(C)c(C)c1-c1ccc(=O)n(C(C)C(=O)NC2CC2)n1 (centres undefined) | 0.0475

Structure (SMILES) | cytotoxicity at 10 µM [%]
COCC(=O)N1CCCCC1c1nc(C)c2c(n1)N(C1CC1)C(=O)CC2 (centres undefined) | -1
CN1CCC(Cc2cc(N(C)C)ncn2)C1 (centres undefined) | 3.19
COc1ccccc1C1(O)CCCN(C(=O)c2cnc(SC)nc2)C1 (centres undefined) | 7.27
Fc1ccc(CN2CCC(c3nccnc3-n3ccnc3)CC2)cc1 | -0.259
CC(=O)Nc1ccc(CNC2COc3c2ccc(C)c3C)cc1 (centres undefined) | 6.56
OCc1cccc(OCc2ccon2)c1 | 0.266
COc1ccc(CCNC(=O)NCc2cccc(C(N)=O)c2)cc1OC | 11.8
Cc1[nH]nc2ncc(C(=O)N3CCCC3c3noc(C(C)C)n3)cc12 (centres undefined) | 8.38
NC(=O)C1CCCN(S(=O)(=O)c2cnn(-c3ccccc3)c2)C1 (centres undefined) | -66.6
COc1ccc(CCC2CCCCN2)cc1OC (centres undefined) | 12.1
Cc1ccc(C(C)N(C)C(=O)c2ccc(=O)n(C)c2)s1 (centres undefined) | -4.27
CCc1cc(=O)[nH]c(-c2ccc(NCCC(C)O)nc2)n1 (centres undefined) | -127
CC1CN(Cc2cccc(CNC3CCCC3)c2)CCO1 (centres undefined) | 3.06
Cc1noc(C(C)N2CCN(Cc3noc(C4CC4)n3)CC2)n1 (centres undefined) | 0.973
CC(CC(=O)N1CCN(c2cnccn2)CC1)c1ccc(F)cc1 (centres undefined) | -48
CC(c1ccccn1)N(C)C(=O)CN1CCN(c2ccccn2)CC1 (centres undefined) | 5.1
Cc1nc(-c2ccc(CC(=O)N3CCNC(=O)C3)cc2)cs1 | 6.14
COc1cc(OC)cc(N2CCC(NCc3cccs3)C2=O)c1 (centres undefined) | 4.63
Cc1ccc(C(=O)NCC(C)CN2CCCC2=O)c(=O)[nH]1 (centres undefined) | -8.57
CC(NC(=O)c1ccc(C#N)cn1)C1(N2CCOCC2)CCCC1 (centres undefined) | 2.54
CC(C)(C)C(=O)NCc1nccn1CCc1ccccc1 | 3.75
CC(C)c1nc(C(=O)N2CCOCC2CC(=O)c2ccco2)cs1 (centres undefined) | -7.58

Structure (SMILES) | cytotoxicity at 10 µM [%]
CSCC(CCO)NC(=O)Nc1cccc(Br)c1C (centres undefined) | -3.7
c1ccc(OCCN2CCC(n3cncn3)CC2)cc1 | -20.7
CC(C)N(Cc1ccccn1)C(=O)CCC(=O)c1ccc(F)cc1F | -0.535
CN(CC(=O)NC1CC1)C(=O)c1csc(Br)c1 | -0.872
CC(C)c1ocnc1C(=O)N1CC(=O)Nc2cccnc21 | 1.56
CC(C#N)(NC(=O)Cn1cc(I)cn1)C1CC1 (centres undefined) | 15.2
CN(C)c1ncc(CNC(=O)Nc2ccccc2C(F)(F)F)n1C | -55.3
c1ccc2[nH]c(C3CCN(Cc4nc(C5CC5)no4)CC3)cc2c1 | 9.02
COc1ccc(-c2nnc(SC(C)C(=O)NC3CC3)[nH]2)c(OC)c1 (centres undefined) | 45.3
Cc1nn(CC(=O)N2CCCC2Cn2cccn2)c(C)c1Cl (centres undefined) | 2.27
CCS(=O)(=O)N1Cc2nccn2CC(Cn2cccn2)C1 (centres undefined) | 10.7
Cc1nc(COC[C@@H]2CC[C@H]3[C@H](CCN3C(=O)C3CC3)O2)cs1 | -73.9
O=C1CC(c2cccnc2)C2(CCN(C(=O)N3CCOCC3)CC2)N1 (centres undefined) | -79.5
C[C@H]1CN(C(=O)N(C)C)C[C@@]12CCN(c1ccsc1)C2=O | -73.1
CC(C)Nc1ncnc2c1CCN(C(=O)CN(C)C)CC2 | -70.9
Cc1cccc(C(=O)N2Cc3ccccc3C3(CCN(C)CC3)C2)n1 | -73.5
CCO[C@@H]1CCN(C(=O)c2cscn2)[C@@H]1Cc1cnn(C)c1 | 4.84
CC(=O)NC(C)C1=CCCN(Cc2ccc(C(=O)O)cc2)C1 (centres undefined) | -12.1
COc1cccc2c1OCC(C(=O)NCCCn1nc(C)c(Cl)c1C)C2 (centres undefined) | -4.12
CN1CCC2(CCCN(S(=O)(=O)c3ccc(-c4cnco4)s3)C2)C1 (centres undefined) | -7.56
Cc1ccc(NCCCNC(=O)C2CC3(CCNCC3)CN2C)nc1 (centres undefined) | 6.07
Cc1c(-c2ccccc2)ncn1CC(c1cccnc1)N1CCOCC1 (centres undefined) | 2.11

Structure (SMILES) | cytotoxicity at 10 µM [%]
CCN1CCN(C(=O)CCC2CCN(C(C)CSC)CC2)CC1 (centres undefined) | -0.0154
O=C1N(Cc2ccc(F)c(F)c2)CCCC12CCN(C1CCCC1)C2 (centres undefined) | -2.8
O=C(NCC(F)F)c1ccc(S(=O)(=O)N2CCCC(O)C2)cc1 (centres undefined) | 1.29
Cc1cc(C(=O)N2CCNC(c3ccccc3)C2)c2ccc(F)cc2n1 (centres undefined) | 3.09
Nc1cc(C(=O)NCC2CCN(CCc3ccccc3)C2)ccn1 (centres undefined) | -5.47
Cc1ncc(CN2CCCC2c2ccc(C(=O)NCc3ccoc3)s2)s1 (centres undefined) | -1.06
Cc1nc(C2CCN(C(=O)c3ccc(=O)n(C)c3)CC2)c2sccn12 | -5.38
O=C1COc2cc(C(=O)NS(=O)(=O)c3cc(Cl)ccc3Cl)ccc2N1 | -7.96
COc1ccc(C2CCCN2Cc2ccc(S(=O)(=O)N(C)C)o2)cc1 (centres undefined) | -5
CCNc1cc2c(nn1)CCN(C(=O)Cc1ccc(C)s1)C2 | -0.375
CC1CCCN(S(=O)(=O)NCc2ccccc2Cn2cncn2)C1 (centres undefined) | 1.55
Cc1cnn(CCC(=O)N2CCCN(c3ccccc3C#N)CC2)c1 | -2.85
CN1CCCc2cc(CNC(=O)c3ccc(-n4cnnc4)cc3)ccc21 | -4.9
O=C(NCCNc1ccc(C(F)(F)F)cn1)c1cc(Cl)ccc1F | -8.27
COc1c(C2CCCN2C(=O)c2ccc(O)nc2)c(C)nn1C (centres undefined) | 2.63
Cc1nc2ccccc2nc1CN1CCCCC1Cn1cncn1 (centres undefined) | -7.36
Cc1cc(C[S+]([O-])CC(=O)NCc2cccs2)no1 (centres undefined) | -12.3
Cc1ccc(NC2CCN(C(=O)c3cccn3C)CC2)nn1 | -3.76
COc1cc(CNC2CCc3nc(C)nn3C2)cc2c1OCCO2 (centres undefined) | -9.16
Cc1nccn1C1CCCN(C(=O)c2ccc(N(C)C)nc2)C1 (centres undefined) | -7.62
O=S(=O)(N(Cc1ccccn1)C1CC1)N1CCCC1c1ccco1 (centres undefined) | -3.73
COc1ccccc1CC(=O)N1CCC(NCc2cc[nH]c2)CC1 | 0.593

Structure (SMILES) | cytotoxicity at 10 µM [%]
Cc1cnn(CC2CCCCN2Cc2nnc(-c3ccco3)o2)c1 (centres undefined) | -10.4
Cc1cc(C(=O)O)cc(S(=O)(=O)Nc2ccc3c(c2)OCO3)c1C | 0.89
COc1cc(C)nc(N2CCN(C(=O)CNC(C)(C)C)CC2)n1 | -7.67
CN(C)c1cc(CNC(=O)c2ccc(F)cc2F)ccn1 | -4.82
COc1cc2c(cc1CNC(Cc1cccs1)c1nccs1)OCCO2 (centres undefined) | -1.6
CC(C)C(=O)N1C[C@H]2CCCN[C@H]2C1 | 1.55
C[C@@H]1CN(Cc2cccnc2)C[C@]12CCN(CCN1CCCC1)C2=O | -6.04
Cc1cccc(CN2CCC3(CC2)NC(=O)CC3c2ccccc2)n1 (centres undefined) | -0.508
COCCN1C(=O)CC[C@@H]2[C@H]1CCN2Cc1ccc(C)s1 | -70.4
CC1=N[C@@]2(CC[C@@H]3CN(CC(=O)N(C)C)C[C@@H]32)C(=O)N1CC1CC1 | -3.9
O=C1COC2(COCCN(Cc3cccnc3)C2)CN1c1ccccc1 (centres undefined) | 9.72
CCN(CC)Cc1cn2c(n1)CN(C(=O)c1cnccn1)CC2 | 6.15
Cc1ccc(CN2CCc3nnc(CN4CCCC4=O)n3CC2)s1 | 1.02
O=C(NCc1ccccn1)[C@H]1COC[C@H]2CN(CC3CC3)C[C@H]21 | -80.8
Cc1noc(C)c1CN1CC[C@H]2OCC[C@@]2(C(=O)N2CCCO2)C1 | 1.59
Cc1cccc(CN2C[C@@H]3CN(C4CCOCC4)C[C@@H]3C2=O)c1 | -130
CN(C)C(=O)N1CCO[C@@H]2CC(COCc3cccnc3)C[C@H]21 (some centres undefined) | 8.61
O=C(Nc1ccccc1)N1CCn2nnc(COc3cccnc3)c2C1 | -2.03
Cc1ccsc1C(=O)N1CC[C@@H](N(C)C)[C@@H]1Cc1cnn(C)c1 | -77.6
CN1CCNC(=O)C12CCN(Cc1ccco1)CC2 | -81.3
CCOCC1CN(CCN2CCCCC2)Cc2cnn(C)c21 (centres undefined) | -99.9
